Values after ≈ are worked out from the molar mass of the structure shown.
How the values were obtained:
[1] = Water solubility relative to Paclitaxel solubility; type: ADME; conditions: buffer
In short: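 Solubility in water by HPLC on a phenyl column: mobile phase A, 50% methanol/50% water; mobile phase B, acetonitrile. About 0.4 mg compound placed in 9 mL water in a 10 mL volumetric flask, sonicated 15 min in cold water. Quantified against a methanol standard curve (about 0.5 mg/mL serially diluted) of concentration vs HPLC peak area. Reported in µg/mL and as a ratio to paclitaxel solubility.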

[2] = Water solubility of the compound; type: ADME; conditions: read-out: S
In short: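 Aqueous solubility by HPLC on a phenyl column. Mobile phases were 50% methanol/water and acetonitrile. The standard curve came from about 0.5 mg sample in 1 mL methanol with serial dilutions, plotting concentration against HPLC peak area. For samples, about 0.4 mg was placed in 9 mL water and sonicated 15 min in a cold-water bath.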

B16 [3] = test: The compound was tested for Cytotoxic concentration against B16 melanoma cells.; type: functional; conditions: Mus musculus, B16, read-out: ED50
Tubulin (Bos taurus) [4] = target: T1, Tubulin (Bos taurus) (UniProt Q6B856+Q862L2+Q862F3); test: ED50 relative to paclitaxel in promoting tubulin polymerization
Tubulin (Bos taurus) [5] = target: T1, Tubulin (Bos taurus); test: Promotion of tubulin polymerization
B16 [6] = test: The compound was tested for Cytotoxic concentration against B16 melanoma cells relative to paclitaxel; type: functional; conditions: Mus musculus, B16, read-out: ED50
[7] = Ratio of ED50 in microtubule assembly in presence of paclitaxel to only compound; type: functional
In short: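 Bovine brain tubulin purified by three temperature-dependent assembly-disassembly cycles plus phosphocellulose-biogel P-10 chromatography, cleared at 27000g for 10 min. Varied compound levels incubated with 10 μM tubulin and 0.5 mM GTP in PEM buffer (0.1 M Pipes pH 6.9, 1 mM MgSO₄, 1 mM EGTA), 37 °C, 15 min. Spun at 40000g for 4 min; supernatant protein by Bradford. […] Ratio against paclitaxel ED50.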

Row | Structure (SMILES) | Ratio [1] | solubility [2] [µg/mL] | EC50 (B16 [3]) [nM] | ED50 (Tubulin (Bos taurus) [4]) [nM] | ED50 (Tubulin (Bos taurus) [5]) [nM] | EC50 (B16 [6]) [nM] | Ratio [7]
1 | CCCCOC(=O)N[C@H]([C@@H](O)C(=O)O[C@H]1C[C@@]2(O)[C@@H](OC(=O)c3ccccc3)[C@@H]3[C@]4(OC(C)=O)CO[C@@H]4C[C@H](O)[C@@]3(C)C(=O)[C@H](O)C(=C1C)C2(C)C)C(C)(C)C | 90 | 27 (≈ 34.3 µM) | 64 | 930 | 800 | 31.3 | 
2 | CC(=O)O[C@H]1C(=O)[C@@]2(C)[C@H]([C@H](OC(=O)c3ccccc3)[C@]3(O)C[C@H](OC(=O)[C@H](O)[C@@H](NC(=O)c4ccccc4)c4ccccc4)C(C)=C1C3(C)C)[C@]1(OC(C)=O)CO[C@@H]1C[C@@H]2O [PACLITAXEL] | 1 | 0.3 (≈ 0.351 µM) |  |  |  |  | 
3 | CCC(C)(C)OC(=O)N[C@H]([C@@H](O)C(=O)O[C@H]1C[C@@]2(O)[C@@H](OC(=O)c3ccccc3)[C@@H]3[C@]4(OC(C)=O)CO[C@@H]4C[C@H](O)[C@@]3(C)C(=O)[C@H](O)C(=C1C)C2(C)C)C(C)(C)C | 87 | 26 (≈ 32.4 µM) | 18 | 930 | 420 | 31.3 | 
4 | CC(=O)O[C@@]12CO[C@@H]1C[C@H](O)[C@@]1(C)C(=O)[C@H](O)C3=C(C)[C@@H](OC(=O)[C@H](O)[C@@H](NC(=O)OC(C)(C)C)c4ccccc4)C[C@@](O)([C@@H](OC(=O)c4ccccc4)[C@H]21)C3(C)C.O.O.O [DOCETAXEL] | 17 | 5 | 11 | 1140 | 510 | 27 | 0.45
5 | CC(=O)O[C@@]12CO[C@@H]1C[C@H](O)[C@@]1(C)C(=O)[C@H](O)C3=C(C)[C@@H](OC(=O)[C@H](O)[C@@H](NC(=O)C(C)(C)C)C(C)(C)C)C[C@@](O)([C@@H](OC(=O)c4ccccc4)[C@H]21)C3(C)C |  |  | 930 | 1050 | 1350 | 29 | 1.3
6 | CC(=O)O[C@@]12CO[C@@H]1C[C@H](O)[C@@]1(C)C(=O)[C@H](O)C3=C(C)[C@@H](OC(=O)[C@H](O)[C@@H](NC(=O)c4ccccc4)C(C)(C)C)C[C@@](O)([C@@H](OC(=O)c4ccccc4)[C@H]21)C3(C)C | 9.3 | 2.8 (≈ 3.54 µM) |  | 930 | 1700 |  | 
7 | CCCCCCOC(=O)N[C@H]([C@@H](O)C(=O)O[C@H]1C[C@@]2(O)[C@@H](OC(=O)c3ccccc3)[C@@H]3[C@]4(OC(C)=O)CO[C@@H]4C[C@H](O)[C@@]3(C)C(=O)[C@H](O)C(=C1C)C2(C)C)C(C)(C)C |  |  | 370 | 930 | 2100 | 31.3 | 2.3
8 | CC(=O)O[C@@]12CO[C@@H]1C[C@H](O)[C@@]1(C)C(=O)[C@H](O)C3=C(C)[C@@H](OC(=O)[C@H](O)[C@@H](/N=C(/S)NC(C)(C)C)C(C)(C)C)C[C@@](O)([C@@H](OC(=O)c4ccccc4)[C@H]21)C3(C)C |  |  | > 1000 | 900 | 3200 | 24.4 | 3.6
9 | CC(=O)O[C@@]12CO[C@@H]1C[C@H](O)[C@@]1(C)C(=O)[C@H](O)C3=C(C)[C@@H](OC(=O)[C@H](O)[C@@H](NC(=O)NC(C)(C)C)C(C)(C)C)C[C@@](O)([C@@H](OC(=O)c4ccccc4)[C@H]21)C3(C)C | 97 | 29 (≈ 36.9 µM) | 26 | 1050 | 630 | 29 | 
10 | CC(=O)O[C@@]12CO[C@@H]1C[C@H](O)[C@@]1(C)C(=O)[C@H](O)C3=C(C)[C@@H](OC(=O)[C@H](O)[C@@H](NC(=O)CC(C)(C)C)C(C)(C)C)C[C@@](O)([C@@H](OC(=O)c4ccccc4)[C@H]21)C3(C)C | 87 | 26 (≈ 33.1 µM) | 104 | 1050 | 500 | 29 | 
11 | CC(=O)O[C@@]12CO[C@@H]1C[C@H](O)[C@@]1(C)C(=O)[C@H](O)C3=C(C)[C@@H](OC(=O)[C@H](O)[C@@H](NC(=O)OC(C)(C)C)C(C)(C)C)C[C@@](O)([C@@H](OC(=O)c4ccccc4)[C@H]21)C3(C)C | 93 | 28 (≈ 35.5 µM) | 12.5 | 930 | 350 | 31.3 | 
12 | CC(=O)O[C@@]12CO[C@@H]1C[C@H](O)[C@@]1(C)C(=O)[C@H](O)C3=C(C)[C@@H](OC(=O)[C@H](O)[C@@H](NC(=O)Nc4ccccc4)C(C)(C)C)C[C@@](O)([C@@H](OC(=O)c4ccccc4)[C@H]21)C3(C)C | 4.7 | 1.4 (≈ 1.74 µM) | 18.8 | 1040 | 330 | 26.8 | 
13 | CC(=O)O[C@@]12CO[C@@H]1C[C@H](O)[C@@]1(C)C(=O)[C@H](O)C3=C(C)[C@@H](OC(=O)[C@H](O)[C@@H](NC(=O)Oc4ccccc4)C(C)(C)C)C[C@@](O)([C@@H](OC(=O)c4ccccc4)[C@H]21)C3(C)C |  |  | > 1000 | 930 | 1300 | 31.3 | 1.4
14 | CC(=O)O[C@@]12CO[C@@H]1C[C@H](O)[C@@]1(C)C(=O)[C@H](O)C3=C(C)[C@@H](OC(=O)[C@H](O)[C@@H](NC(=O)OCC(C)C)C(C)(C)C)C[C@@](O)([C@@H](OC(=O)c4ccccc4)[C@H]21)C3(C)C | 93 | 28 (≈ 35.5 µM) |  | 930 | 500 |  | 

Source: ChEMBL document CHEMBL1128693, “Novel cytotoxic 3'-(tert-butyl) 3'-dephenyl analogs of paclitaxel and docetaxel” (J Med Chem, 1995)
